Source: PubChem (Johns Hopkins Ion Channel Center)
In the library only some 4.1% were active in any assay of this set; here they are far more common.
RGS4 block = inhibitors of human RGS4. P49798. HEK293 M3R/RGS4 inducible, Fluo-4 calcium flux; stronger effect = higher value; triggered by carbachol at its EC20. B-score at 10 µM. 310,000 tested, 0.45% active;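 active means B-score, a plate-corrected calcium signal, over three deviations above library mean, with baseline fluorescence within five deviations of library mean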;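 further: RGS4 expression induced by doxycycline in cells with stable M3 receptor; B-score is computed from the integrated fluorescence ratio over baseline after carbachol; higher B-score means a larger calcium signal and so more RGS4 inhibition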
Target sequence (P49798 whole entry, looked up): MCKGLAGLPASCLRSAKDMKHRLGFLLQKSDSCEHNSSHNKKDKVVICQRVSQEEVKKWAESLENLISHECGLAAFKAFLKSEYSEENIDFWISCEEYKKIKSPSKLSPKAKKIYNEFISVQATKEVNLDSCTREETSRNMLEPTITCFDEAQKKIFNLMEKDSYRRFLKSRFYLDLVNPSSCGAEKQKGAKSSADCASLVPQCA
Kir21 block = inhibitors of mouse Kir2.1 inward-rectifier potassium channel; B-score at 10 µM; AID 1672; P35561; 310,000 tested, 0.85% active; HEK293-Kir2.1, FluxOR thallium flux fluorescence; stronger effect = lower value;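 active means fluorescence ratio B-score at or below minus 3 SD of library scores, with starting-brightness B-score within 2 SD, cut at about -4.2 in these data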;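 further: channel flux triggered by added potassium and thallium sulfate stimulus; B-score of peak minus minimum fluorescence over baseline after thallium stimulus; more negative B-score means stronger Kir2.1 block with less thallium influx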
MrgX1 antagonist = human MrgX1 receptor antagonism, primary screen; MRGX1-HEK293 calcium flux, Fluo-4, BAM8-22 antagonism; stronger effect = lower value; Q96LB2; 310,000 tested, 1.3% active; AID 588676; B-score at 10 µM;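 active means calcium-response B-score plate-corrected more than 3 library SD below zero, starting fluorescence within 5 deviations, no agonist response on first addition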;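 further: peak minus trough fluorescence over baseline after final BAM8-22 challenge near maximal dose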
Target sequence (Q96LB2 whole entry, looked up): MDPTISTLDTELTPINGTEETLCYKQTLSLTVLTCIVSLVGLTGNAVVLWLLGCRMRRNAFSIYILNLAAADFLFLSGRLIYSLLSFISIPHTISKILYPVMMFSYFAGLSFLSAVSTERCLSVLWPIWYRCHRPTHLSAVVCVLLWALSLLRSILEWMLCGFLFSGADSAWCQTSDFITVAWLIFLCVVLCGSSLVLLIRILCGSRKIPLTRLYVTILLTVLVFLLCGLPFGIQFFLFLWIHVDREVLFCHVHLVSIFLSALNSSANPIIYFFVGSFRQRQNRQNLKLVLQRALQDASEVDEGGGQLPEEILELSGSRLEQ
MrgX1 ag = activates human MrgX1 receptor signaling; Q96LB2; MrgX1-HEK293 cells, Fluo-4 calcium fluorescence, agonist mode; stronger effect = higher value; B-score at 10 µM; 310,000 tested, 0.44% active; AID 588627;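 active means calcium response B-score plate-corrected fluorescence ratio at least 3 library SD, with starting fluorescence B-score inside 5 SD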
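Material: MrgX1-expressing HEK293 cells / Dosing: compound as first of three additions / Incubation: overnight seeding, then 1 h dark dye loading / Signal: Fluo-4 NW calcium fluorescence / Evaluation: B-scored fluorescence response ratio / Benchmarks: positive and negative control wells on each plate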
MrgX1 PAM = allosterically activates human MrgX1 receptor signaling; Q96LB2; MrgX1-HEK293, Fluo-4 calcium flux, FDSS; stronger effect = higher value; B-score at 10 µM; 310,000 tested, 0.63% active; AID 588675;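 active means plate-corrected calcium response at least 3 library SD above typical, normal starting fluorescence, not activating the receptor alone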;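 further: compound read alongside a low EC10 to EC30 dose of BAM8-22 agonist; peak minus trough fluorescence over baseline measured at the second addition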
RGS4 pot = RGS4 potentiation or activation; 310,000 tested, 0.92% active; AID 463111; B-score at 10 µM; HEK293 M3R/inducible RGS4, carbachol calcium flux Fluo4; stronger effect = lower value;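 active means B-score of the integrated calcium signal more than 4 SD below the library mean, with starting fluorescence not abnormally high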;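 further: negative B-score means reduced calcium response which marks RGS4 activation or potentiation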
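Also added: carbachol at ECmax as muscarinic agonist stimulus; Assay system: HEK293 cells with stable M3R and inducible RGS4; Timing: overnight RGS4 induction, 30 min dye load 37 °C, 20 min compound RT; Measured by: Fluo4-AM (2 µM) calcium-flux fluorescence, kinetic read.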
MrgX1 allo conf = reconfirmed allosteric activator of human MrgX1 receptor | shares compounds with MrgX1 PAM | MrgX1-HEK293, Fluo-4 calcium fluorescence, FDSS | activation (ratio percentage), % at 10 µM | AID 602413 | 1,200 tested, 13% active;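 active means ratio at least 3 SD above the weak peptide control, stable starting fluorescence, no direct agonism earlier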;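 further: compound followed by low BAM8-22 agonist challenge near EC20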
HEK293 Ca flux = activity in parental HEK293 cells lacking MrgX1; shares compounds with MrgX1 antagonist; Fluo-4 calcium fluorescence, FDSS; fluorescence ratio F(max-min)/F0 at 10 µM; 4,000 tested, 2% active; AID 624111;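 active means duplicate-averaged calcium fluorescence ratio at least three times the standard deviation of buffer wells, a nonspecific response in parental cells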
HEK293 Ca counter = counter-screen for MrgX1 allosteric activators: effect in parental HEK293 cells; shares compounds with MrgX1 antagonist; parental HEK293 calcium flux, Fluo-4 fluorescence ratio; stronger effect = higher value; fluorescence ratio F(max-min)/F0 at 10 µM; 4,000 tested, 0.4% active; AID 624114;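 active means calcium fluorescence ratio, averaged over duplicates, at least 3 SD of the buffer-well ratio, meaning a nonspecific response in receptor-free cells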;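 further: untransfected parental HEK293 lacking MrgX1 used as counterscreen for MrgX1 allosteric activators; fluorescence change taken during the second addition on a kinetic imager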
HEK293 Ca cntr2 = counter-screen for MrgX1 activators: effect in parental HEK293 cells. shares compounds with MrgX1 antagonist. Fluo-4 calcium fluorescence (FDSS); stronger effect = higher value. fluorescence ratio F(max-min)/F0 at 10 µM. 4,000 tested, 8.7% active. AID 624115;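 active means calcium fluorescence ratio at least three times the spread of buffer wells, meaning a non-specific response in parental cells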
Hits are given with their value; - = inactive; . = no result given.

SMILES	RGS4 block	Kir21 block	MrgX1 antagonist	MrgX1 ag	MrgX1 PAM	RGS4 pot	MrgX1 allo conf	HEK293 Ca flux	HEK293 Ca counter	HEK293 Ca cntr2
Cc1nc2cc(Cl)ccc2n1-c1ccccc1	-	-	-	-	16	-	-	-	-	-
COC(=O)c1cc(Sc2c(Cl)cccc2Cl)ccn1	-	-	-	-	46	-	20%	-	-	-
Cc1cc2oc(=O)cc(CN3CCN(Cc4ccc5c(c4)OCO5)CC3)c2cc1C	-	-	-	-	-	-	.	.	.	.
O=C(O)C1Sc2[nH]c(=O)sc2C2c3cc(Br)ccc3OC(=O)C12 (centres undefined)	-	-	-	-	6.5	-	-	-	-	-
O=C(Nc1cccc(F)c1)OC(CN1CCCCC1)C(F)(F)F (centres undefined)	-	-	-	-	7.2	-	-	-	-	-
CC1(C)CC2CC(C)(CN2c2ncnc3ccccc23)C1 (centres undefined)	-	-	-	-	25	-	25%	-	-	-
CCOc1ccc(/C=C(\C#N)C(=O)NCC2CCCO2)cc1OCC (centres undefined)	-	-	-	-	-	-	.	.	.	.
CCOc1ccc2nc(NCCNC(=S)NCCCN(C)C)c(C#N)cc2c1	-	-	-	-	-	-	.	.	.	.
Cc1ccc(NC(=O)CSc2nnc(-c3cccnc3)o2)c(C)c1	-	-	-	-	-	-	.	.	.	.
CC1(C)CC(=O)c2sc(NS(=O)(=O)c3ccc(F)cc3)nc2C1	-	-	-	-	31	-	6.6%	-	-	-
O=C1/C(=C/c2cccs2)NC(=S)N1C1CC1	-	-	-	-	-	-	.	.	.	.
Cc1ccccc1NS(=O)(=O)c1ccc(C(=O)NCC2CCCO2)cc1 (centres undefined)	-	-	-	-	-	-	.	.	.	.
COc1ccccc1NC(=O)CC(c1ccc(OC(C)C)cc1)c1ccccc1OC (centres undefined)	-	-	-	-	-	-	.	.	.	.
COc1ccc(OCCC(=O)NCc2ccccc2)cc1	-	-	-	-	-	-	.	.	.	.
CC(C)(C)c1cc(N)n2nc(C(C)(C)C)cc2n1	-	-	-	-	7.7	-	-	-	-	-
O=C(CC1(O)C(=O)Nc2ccccc21)c1cccc(Br)c1 (centres undefined)	-	-	-	-	-	-	.	.	.	.
Cc1ccc(-c2nc3ncccc3o2)cc1NC(=O)COc1ccccc1	-	-	-	-	-	-	.	.	.	.
CCCCn1c(-c2ccoc2C)n[nH]c1=S	-	-	-	-	-	-	.	.	.	.
O=[N+]([O-])c1cc(/C=N\Nc2nccs2)ccc1O	-	-	.	.	.	-	.	.	.	.
Cc1[nH]c2ccccc2c1C1=NNC(=Nc2ccc(F)cc2)SC1	-	-	-	-	-	-	.	.	.	.
Nc1nc(Br)c2c(F)cccc2c1-c1ccc(Cl)cc1	-	-	-	-	8.28	-	-	-	-	-
C[C@@H]1CC[C@@]23COC(=O)C2=CCC[C@@H]3[C@@]1(C)CC/C(=C/CO)CO	.	.	-	-	-	.	.	.	.	.
CN(C)CCCNc1ccc(-c2cc(Nc3cccc(Cl)c3)ncn2)cn1	-	-	-	-	7.82	-	-	-	-	-
Clc1cccc(Cl)c1COn1nnc2ccccc21	-	-	-	-	-	-	.	.	.	.
COc1ccc(N(C(C)C(=O)Nc2ccc(S(=O)(=O)N3CCOCC3)cc2)S(C)(=O)=O)cc1 (centres undefined)	-	-	-	-	-	-	.	.	.	.
SMILES	RGS4 block	Kir21 block	MrgX1 antagonist	MrgX1 ag	MrgX1 PAM	RGS4 pot	MrgX1 allo conf	HEK293 Ca flux	HEK293 Ca counter	HEK293 Ca cntr2
Cc1ccsc1/C=C(\C#N)C(=O)NCCCN1CCOCC1	-	-	-	-	24	-	-	-	-	-
C/C(=N\NC(=O)Cc1c(C)[nH][nH]c1=O)c1cccc(Br)c1	-	-	-	-	-	-	.	.	.	.
CC12COC3(C(=O)Nc4ccccc4)CC1CCC32C (centres undefined)	-	-	-	-	9.7	-	-	-	-	-
O=C(Nc1ccc2c(c1)OCO2)c1ccc(Br)c(S(=O)(=O)N2CCCC2)c1	-	-	-	-	14	-	-	-	-	-
CC(C)Cc1ccc(C(C)C(=O)Nc2ccccc2O)cc1 (centres undefined)	-	-	-	-	7	-	-	-	-	-
Cc1cc(O)ccc1N1C(=O)c2cccc3cc([N+](=O)[O-])cc(c23)C1=O	-	-	-	-	-	-	.	.	.	.
Cc1ccc(Sc2ncccc2C(=O)N(C)Cc2cccs2)c(C)c1	-	-	-	-	25	-	-	-	-	-
CCOC(=O)C1CCCN(C(=O)c2cc3cc(F)ccc3[nH]2)C1 (centres undefined)	-	-	-	-	7.9	-	-	-	-	-
O=C(Cn1c(NCCO)nc2ccccc21)c1ccccc1	-	-	-	-	7.3	-	-	-	-	-
Cn1c(=O)c(=O)n(C)c2cc(S(=O)(=O)CCC(=O)N3CCOCC3)ccc21	-	-	-	-	-	-	.	.	.	.
COC(=O)[C@@H](NC(=O)N(C1CCCCC1)C1CCCCC1)C(C)C	-	-	-	-	-	-	.	.	.	.
CC(=O)NC(Cc1ccc(F)cc1)C(=O)NC1CCN(C(=O)Nc2ccc(F)cc2)CC1 (centres undefined)	-	-	-	-	59	-	-	-	-	-
Cc1ccc(OCCOCCn2cnc3ccccc3c2=O)c([N+](=O)[O-])c1	-	-	-	-	-	-	.	.	.	.
Cc1cccc(NC(=O)CSc2nnc(CNC(=O)c3ccc(S(=O)(=O)N(C)C)cc3)n2-c2ccc(F)cc2)c1	-	-	-	-	-	-	.	.	.	.
Cc1ccccc1NC(=O)C12CC3CCC1(C)C3(C)CO2 (centres undefined)	-	-	-	-	6.9	-	-	-	-	-
Cc1ccc2nc(-c3ccc(N4C(=O)CC(N5CCC(C(N)=O)CC5)C4=O)cc3)sc2c1 (centres undefined)	-	-	-	-	-	-	.	.	.	.
COc1ccc(CCNC(=O)CCc2ccccc2)cc1OC	-	-	-	-	7.5	-	-	-	-	-
